Our source for the EC50 values is ChEMBL document CHEMBL2321783, “Structure-activity relationships of peptides incorporating a bioactive reverse-turn heterocycle at the melanocortin receptors: identification of a 5800-fold mouse melanocortin-3 receptor (mMC3R) selective antagonist/partial agonist versus the mouse melanocortin-4 receptor (mMC4R)” (J Med Chem, 2013).

Type in all cases: functional, cell-based
Assay [1] deals with Melanocortin receptor 5 (Mus musculus, UniProt P41149). The assay is described as follows: Agonist activity at mouse MC5 receptor expressed in HEK293 cells after 6 hrs by cAMP-based beta-galactosidase reporter gene assay. The note with it: hek293. Summed up: (§1)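 HEK-293 cells stably expressing the mouse receptor, kept in DMEM with 10% fetal calf serum, transfected with CRE/β-galactosidase reporter. Efficacy is relative to NDP-MSH on the same plate. EC50 is the mean of duplicate wells from three or more independent experiments, fitted by nonlinear least squares.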
Chain of Melanocortin receptor 5 (P41149 whole entry): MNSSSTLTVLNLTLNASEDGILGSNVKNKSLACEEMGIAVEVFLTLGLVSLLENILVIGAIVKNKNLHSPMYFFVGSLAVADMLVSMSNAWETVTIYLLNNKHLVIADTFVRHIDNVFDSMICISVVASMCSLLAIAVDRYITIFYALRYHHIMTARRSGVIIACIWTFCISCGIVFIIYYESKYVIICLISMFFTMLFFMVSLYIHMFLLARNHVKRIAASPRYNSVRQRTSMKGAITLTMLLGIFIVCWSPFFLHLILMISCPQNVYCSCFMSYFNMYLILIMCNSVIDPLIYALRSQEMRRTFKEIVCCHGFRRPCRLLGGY

The target of assay [2] is Melanocortin receptor 4 (Mus musculus, UniProt P56450). Nature of the assay: Agonist activity at mouse MC4 receptor expressed in HEK293 cells after 6 hrs by cAMP-based beta-galactosidase reporter gene assay. To be noted: hek293. The essentials:
as §1

In assay [3] the target is Melanocyte-stimulating hormone receptor (Mus musculus, UniProt Q01727). The assay is described as follows: Agonist activity at mouse MC1 receptor expressed in HEK293 cells after 6 hrs by cAMP-based beta-galactosidase reporter gene assay. To be noted: hek293. Summed up:
as §1

Assay [4] deals with Melanocortin receptor 3 (Mus musculus, UniProt P33033). Nature of the assay: Agonist activity at mouse MC3 receptor expressed in HEK293 cells after 6 hrs by cAMP-based beta-galactosidase reporter gene assay. Summed up: as §1
Chain of Melanocortin receptor 3 (P33033 whole entry): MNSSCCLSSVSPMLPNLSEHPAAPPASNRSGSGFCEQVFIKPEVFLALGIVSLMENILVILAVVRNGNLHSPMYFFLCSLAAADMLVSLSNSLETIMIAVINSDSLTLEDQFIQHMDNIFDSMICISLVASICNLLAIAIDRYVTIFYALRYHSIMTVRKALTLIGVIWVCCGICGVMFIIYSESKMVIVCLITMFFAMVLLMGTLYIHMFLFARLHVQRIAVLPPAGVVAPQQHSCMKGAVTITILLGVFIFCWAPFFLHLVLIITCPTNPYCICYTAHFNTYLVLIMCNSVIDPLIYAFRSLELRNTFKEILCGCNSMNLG

pEC50: −log10 of the molar value.

Chain of Melanocyte-stimulating hormone receptor (Q01727 whole entry): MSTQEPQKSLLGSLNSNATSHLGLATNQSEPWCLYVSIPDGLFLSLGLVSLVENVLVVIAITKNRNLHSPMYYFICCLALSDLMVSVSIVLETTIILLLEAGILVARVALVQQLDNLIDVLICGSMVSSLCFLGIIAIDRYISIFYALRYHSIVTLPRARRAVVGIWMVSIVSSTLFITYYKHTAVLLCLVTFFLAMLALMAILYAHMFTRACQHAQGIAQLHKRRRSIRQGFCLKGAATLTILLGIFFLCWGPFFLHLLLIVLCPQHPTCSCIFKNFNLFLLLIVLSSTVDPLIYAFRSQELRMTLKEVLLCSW
Chain of Melanocortin receptor 4 (P56450 whole entry): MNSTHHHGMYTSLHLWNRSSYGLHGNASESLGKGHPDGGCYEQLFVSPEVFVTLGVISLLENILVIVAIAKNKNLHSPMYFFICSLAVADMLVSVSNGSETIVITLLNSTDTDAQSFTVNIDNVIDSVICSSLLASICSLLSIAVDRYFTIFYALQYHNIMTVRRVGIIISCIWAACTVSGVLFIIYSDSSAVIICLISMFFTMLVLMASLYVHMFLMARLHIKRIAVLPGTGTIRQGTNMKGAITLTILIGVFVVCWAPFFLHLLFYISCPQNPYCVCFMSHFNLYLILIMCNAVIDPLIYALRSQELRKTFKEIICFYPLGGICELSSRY

As to `C[C@@H]1NC(=O)[C@H](CC(N)=O)NC(=O)[C@H](Cc2c[nH]c3ccccc23)N2C[C@H](CCCCN)NC(=O)[C@H](CSCC2=O)NC(=O)[C@@H](Cc2ccccc2)NC(=O)[C@H](Cc2c[nH]cn2)NC(=O)[C@@H](NC(=O)[C@@H](N)Cc2ccc(O)cc2)CSSC[C@@H](C(=O)N[C@@H](Cc2ccc(O)cc2)C(N)=O)NC(=O)[C@H](Cc2ccccc2)NC1=O`, the pEC50 was 6.34 in assay [1], 6.38 in assay [2] and 7.52 in assay [3].

Regarding `C[C@@H]1NC(=O)[C@H](CC(N)=O)NC(=O)[C@H](Cc2c[nH]c3ccccc23)N2C[C@H](CCCN=C(N)N)NC(=O)[C@H](CSCC2=O)NC(=O)[C@@H](Cc2ccccc2)NC(=O)[C@H](Cc2cnc[nH]2)NC(=O)[C@@H](NC(=O)[C@@H](N)Cc2ccc(O)cc2)CSSC[C@@H](C(=O)N[C@@H](Cc2ccc(O)cc2)C(N)=O)NC(=O)[C@H](Cc2ccccc2)NC1=O`, the pEC50 was 7.34 in assay [1], 6.72 in assay [2] and 8.62 in assay [3].

For the compound `C[C@@H]1NC(=O)[C@@H](NC(=O)[C@@H](N)Cc2ccc(O)cc2)CSSC[C@@H](C(=O)N[C@@H](Cc2ccc(O)cc2)C(N)=O)NC(=O)[C@H](Cc2ccccc2)NC(=O)[C@H](C)NC(=O)[C@H](CC(N)=O)NC(=O)[C@H](Cc2c[nH]c3ccccc23)N2C[C@H](CCCNC(=N)N)NC(=O)[C@H](CSCC2=O)NC(=O)[C@@H](Cc2ccccc2)NC1=O`, the pEC50 in assay [1] is 6.16; in assay [2] it was 6.15; in assay [3], 7.28.

`C[C@@H]1NC(=O)[C@H](CC(N)=O)NC(=O)[C@H](Cc2c[nH]c3ccccc23)N2C[C@H](CCCNC(=N)N)NC(=O)[C@H](CSCC2=O)NC(=O)[C@@H](Cc2ccccc2)NC(=O)[C@@H]2CCCN2C(=O)[C@@H](NC(=O)[C@@H](N)Cc2ccc(O)cc2)CSSC[C@@H](C(=O)N[C@@H](Cc2ccc(O)cc2)C(N)=O)NC(=O)[C@H](Cc2ccccc2)NC1=O`: the pEC50 was 6.57 in assay [1], 6.62 in assay [2] and 7.49 in assay [3].

`C[C@@H]1NC(=O)[C@H](CC(N)=O)NC(=O)[C@H](Cc2ccc3ccccc3c2)N2C[C@H](CCCNC(=N)N)NC(=O)[C@@H](CSCC2=O)NC(=O)[C@@H](Cc2ccccc2)NC(=O)[C@H](Cc2cnc[nH]2)NC(=O)[C@@H](NC(=O)[C@@H](N)Cc2ccc(O)cc2)CSSC[C@@H](C(=O)N[C@@H](Cc2ccc(O)cc2)C(N)=O)NC(=O)[C@H](Cc2ccccc2)NC1=O` gave a pEC50 in assay [4] of 6.70.

As for `C[C@@H]1NC(=O)[C@H](CC(N)=O)NC(=O)[C@H](Cc2c[nH]c3ccccc23)N2C[C@H](CCCCNC(=N)N)NC(=O)[C@@H](CSCC2=O)NC(=O)[C@@H](Cc2ccccc2)NC(=O)[C@H](Cc2cnc[nH]2)NC(=O)[C@@H](NC(=O)[C@@H](N)Cc2ccc(O)cc2)CSSC[C@@H](C(=O)N[C@@H](Cc2ccc(O)cc2)C(N)=O)NC(=O)[C@H](Cc2ccccc2)NC1=O`, the pEC50 in assay [4] was 5.74.

As to `C[C@@H]1NC(=O)[C@H](CC(N)=O)NC(=O)[C@H](Cc2c[nH]c3ccccc23)N2C[C@H](CCCNC(=N)N)NC(=O)[C@H](CSCC2=O)NC(=O)[C@@H](Cc2ccccc2)NC(=O)[C@H](Cc2ccccc2)NC(=O)[C@@H](NC(=O)[C@@H](N)Cc2ccc(O)cc2)CSSC[C@@H](C(=O)N[C@@H](Cc2ccc(O)cc2)C(N)=O)NC(=O)[C@H](Cc2ccccc2)NC1=O`, the pEC50 in assay [1] was 6.38; in assay [2], 6.54; in assay [3], 8.71.

Consider `C[C@@H]1NC(=O)[C@H](CC(N)=O)NC(=O)[C@H](Cc2ccc3ccccc3c2)N2C[C@H](CCCNC(=N)N)NC(=O)[C@H](CSCC2=O)NC(=O)[C@@H](Cc2ccccc2)NC(=O)[C@H](Cc2c[nH]cn2)NC(=O)[C@@H](NC(=O)[C@@H](N)Cc2ccc(O)cc2)CSSC[C@@H](C(=O)N[C@@H](Cc2ccc(O)cc2)C(N)=O)NC(=O)[C@H](Cc2ccccc2)NC1=O`, for which the pEC50 in assay [1] was 7.28; in assay [2] it was 6.66; in assay [3] it was 8.21.

Turning to `C[C@@H]1NC(=O)[C@H](CC(N)=O)NC(=O)[C@H](Cc2ccc(-c3ccccc3)cc2)N2C[C@H](CCCNC(=N)N)NC(=O)[C@H](CSCC2=O)NC(=O)[C@@H](Cc2ccccc2)NC(=O)[C@H](Cc2c[nH]cn2)NC(=O)[C@@H](NC(=O)[C@@H](N)Cc2ccc(O)cc2)CSSC[C@@H](C(=O)N[C@@H](Cc2ccc(O)cc2)C(N)=O)NC(=O)[C@H](Cc2ccccc2)NC1=O`, the pEC50 is 6.08 in assay [1], 6.01 in assay [2] and 7.70 in assay [3].

Compound `C[C@@H]1NC(=O)[C@H](CC(N)=O)NC(=O)[C@H](C)N2C[C@H](CCCNC(=N)N)NC(=O)[C@@H](CSCC2=O)NC(=O)[C@@H](Cc2ccccc2)NC(=O)[C@H](Cc2cnc[nH]2)NC(=O)[C@@H](NC(=O)[C@@H](N)Cc2ccc(O)cc2)CSSC[C@@H](C(=O)N[C@@H](Cc2ccc(O)cc2)C(N)=O)NC(=O)[C@H](Cc2ccccc2)NC1=O` had a pEC50 in assay [4] of 5.65.

For `C[C@@H]1NC(=O)[C@H](CC(N)=O)NC(=O)[C@H](Cc2c[nH]c3ccccc23)N2C[C@H](CCCN=C(N)N)NC(=O)[C@@H](CSCC2=O)NC(=O)[C@@H]2CCCN2C(=O)[C@H](Cc2cnc[nH]2)NC(=O)[C@@H](NC(=O)[C@@H](N)Cc2ccc(O)cc2)CSSC[C@@H](C(=O)N[C@@H](Cc2ccc(O)cc2)C(N)=O)NC(=O)[C@H](Cc2ccccc2)NC1=O`, in assay [4], the pEC50 is 4.99.

With `C[C@@H]1NC(=O)[C@H](CC(N)=O)NC(=O)[C@H](C)N2C[C@H](CCCNC(=N)N)NC(=O)[C@H](CSCC2=O)NC(=O)[C@@H](Cc2ccccc2)NC(=O)[C@H](Cc2c[nH]cn2)NC(=O)[C@@H](NC(=O)[C@@H](N)Cc2ccc(O)cc2)CSSC[C@@H](C(=O)N[C@@H](Cc2ccc(O)cc2)C(N)=O)NC(=O)[C@H](Cc2ccccc2)NC1=O`, the pEC50 in assay [1] is 6.90; in assay [2] it was 6.68; in assay [3] it was 7.10.

`C[C@@H]1NC(=O)[C@H](CC(N)=O)NC(=O)[C@H](Cc2c[nH]c3ccccc23)N2C[C@H](CCCNC(=N)N)NC(=O)[C@H](CSCC2=O)NC(=O)[C@@H](Cc2ccc(-c3ccccc3)cc2)NC(=O)[C@H](Cc2c[nH]cn2)NC(=O)[C@@H](NC(=O)[C@@H](N)Cc2ccc(O)cc2)CSSC[C@@H](C(=O)N[C@@H](Cc2ccc(O)cc2)C(N)=O)NC(=O)[C@H](Cc2ccccc2)NC1=O`: the figures for the pEC50 in assay [1], in assay [2] and in assay [3] were 7.06, 6.12 and 8.96, respectively.

For `C[C@@H]1NC(=O)[C@H](CC(N)=O)NC(=O)[C@H](Cc2c[nH]c3ccccc23)N2C[C@H](CCCCNC(=N)N)NC(=O)[C@H](CSCC2=O)NC(=O)[C@@H](Cc2ccccc2)NC(=O)[C@H](Cc2c[nH]cn2)NC(=O)[C@@H](NC(=O)[C@@H](N)Cc2ccc(O)cc2)CSSC[C@@H](C(=O)N[C@@H](Cc2ccc(O)cc2)C(N)=O)NC(=O)[C@H](Cc2ccccc2)NC1=O`, the figures for the pEC50 in assay [1], in assay [2] and in assay [3] were 6.46, 6.02 and 7.82, respectively.

Regarding `C[C@@H]1NC(=O)[C@H](CC(N)=O)NC(=O)[C@H](Cc2c[nH]c3ccccc23)N2C[C@H](CCCNC(=N)N)NC(=O)[C@H](CSCC2=O)NC(=O)[C@@H](Cc2cccc3ccccc23)NC(=O)[C@H](Cc2c[nH]cn2)NC(=O)[C@@H](NC(=O)[C@@H](N)Cc2ccc(O)cc2)CSSC[C@@H](C(=O)N[C@@H](Cc2ccc(O)cc2)C(N)=O)NC(=O)[C@H](Cc2ccccc2)NC1=O`, the pEC50 in assay [1] was 6.69; in assay [2] it was 6.89; in assay [3], 8.13.

With `C[C@@H]1NC(=O)[C@H](CC(N)=O)NC(=O)[C@H](Cc2c[nH]c3ccccc23)N2C[C@H](CCCNC(=N)N)NC(=O)[C@H](CSCC2=O)NC(=O)[C@@H](Cc2ccc(I)cc2)NC(=O)[C@H](Cc2c[nH]cn2)NC(=O)[C@@H](NC(=O)[C@@H](N)Cc2ccc(O)cc2)CSSC[C@@H](C(=O)N[C@@H](Cc2ccc(O)cc2)C(N)=O)NC(=O)[C@H](Cc2ccccc2)NC1=O`, the figures for the pEC50 in assay [1], in assay [2] and in assay [3] were 8.01, 7.70 and 9.30, respectively.

As for `C[C@@H]1NC(=O)[C@H](CC(N)=O)NC(=O)[C@H](Cc2c[nH]c3ccccc23)N2C[C@H](CCCNC(=N)N)NC(=O)[C@H](CSCC2=O)NC(=O)[C@@H]2CCCN2C(=O)[C@H](Cc2c[nH]cn2)NC(=O)[C@@H](NC(=O)[C@@H](N)Cc2ccc(O)cc2)CSSC[C@@H](C(=O)N[C@@H](Cc2ccc(O)cc2)C(N)=O)NC(=O)[C@H](Cc2ccccc2)NC1=O`, the values for the pEC50 in assay [1], in assay [2] and in assay [3] were 5.96, 5.27 and 5.30, respectively.

With `C[C@@H]1NC(=O)[C@H](CC(N)=O)NC(=O)[C@H](Cc2c[nH]c3ccccc23)N2C[C@H](C)NC(=O)[C@H](CSCC2=O)NC(=O)[C@@H](Cc2ccccc2)NC(=O)[C@H](Cc2c[nH]cn2)NC(=O)[C@@H](NC(=O)[C@@H](N)Cc2ccc(O)cc2)CSSC[C@@H](C(=O)N[C@@H](Cc2ccc(O)cc2)C(N)=O)NC(=O)[C@H](Cc2ccccc2)NC1=O`, the pEC50 in assay [1] was 6.07; in assay [2], 5.89; in assay [3], 7.72.

Take `C[C@@H]1NC(=O)[C@H](CC(N)=O)NC(=O)[C@H](Cc2c[nH]c3ccccc23)N2C[C@H](CCCNC(=N)N)NC(=O)[C@H](CSCC2=O)NC(=O)[C@@H](Cc2ccc3ccccc3c2)NC(=O)[C@H](Cc2c[nH]cn2)NC(=O)[C@@H](NC(=O)[C@@H](N)Cc2ccc(O)cc2)CSSC[C@@H](C(=O)N[C@@H](Cc2ccc(O)cc2)C(N)=O)NC(=O)[C@H](Cc2ccccc2)NC1=O`: the pEC50 is 7.34 in assay [1], 6.72 in assay [2] and 8.06 in assay [3].

For `C[C@@H]1NC(=O)[C@H](CC(N)=O)NC(=O)[C@@H](Cc2ccc3ccccc3c2)N2C[C@H](CCCNC(=N)N)NC(=O)[C@H](CSCC2=O)NC(=O)[C@@H](Cc2ccccc2)NC(=O)[C@H](Cc2c[nH]cn2)NC(=O)[C@@H](NC(=O)[C@@H](N)Cc2ccc(O)cc2)CSSC[C@@H](C(=O)N[C@@H](Cc2ccc(O)cc2)C(N)=O)NC(=O)[C@H](Cc2ccccc2)NC1=O`, the values for the pEC50 in assay [1], in assay [2] and in assay [3] were 7.54, 7.30 and 7.85, respectively.
